Tests used:
[1] = biological target: T1, Mu-type opioid receptor (Rattus norvegicus, UniProt P33535); experiment: Inhibition of [3H]- DAMGO binding to Rat brain Opioid receptor mu 1
Procedure, shortened: (§1)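 Rat brain membranes labeled with [3H]DAMGO (1–3 nM), incubated 4 h at 25 °C in 50 mM Tris-HCl pH 7.4 with protease inhibitor cocktail. Nonspecific binding defined by 20 µM levallorphan. Displacement uses 8–10 test concentrations, run twice, diluted in 10 mM Tris pH 7.4 with 1 mg/mL BSA from 1 mM stocks containing 10% DMSO. IC50 and slope factor from curve fitting.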

[2] = biological target: Kappa-type opioid receptor (Cavia porcellus, UniProt P41144); experiment: Inhibition of [3H]- U69,593 binding to Guinea pig Opioid receptor kappa 1
Sequence of Kappa-type opioid receptor (P41144 whole entry): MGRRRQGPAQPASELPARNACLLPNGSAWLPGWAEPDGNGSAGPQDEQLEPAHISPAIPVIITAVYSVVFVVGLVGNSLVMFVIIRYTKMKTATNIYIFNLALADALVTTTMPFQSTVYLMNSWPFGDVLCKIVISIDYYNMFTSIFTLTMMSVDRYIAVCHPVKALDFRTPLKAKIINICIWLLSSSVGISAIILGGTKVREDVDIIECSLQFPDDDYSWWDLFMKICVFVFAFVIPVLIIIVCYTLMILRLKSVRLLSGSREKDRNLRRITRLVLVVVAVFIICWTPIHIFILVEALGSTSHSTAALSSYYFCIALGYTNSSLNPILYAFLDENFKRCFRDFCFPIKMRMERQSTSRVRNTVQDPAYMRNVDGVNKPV

[3] = biological target: Mu-type opioid receptor (Cavia porcellus, UniProt P97266); experiment: Agonistic activity for Opioid receptor mu 1 as inhibitory activity towards electrically stimulated guinea pig ileum; assay type: functional, tissue-based
Sequence of Mu-type opioid receptor (Cavia porcellus, UniProt P97266) (P97266 whole entry): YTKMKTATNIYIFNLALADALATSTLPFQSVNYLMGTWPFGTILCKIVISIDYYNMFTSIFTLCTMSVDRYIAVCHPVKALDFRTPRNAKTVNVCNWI
Procedure, shortened: (§2)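 Electrically stimulated smooth muscle bioassay. Guinea pig ileum longitudinal muscle-myenteric plexus strips come from male Hartley guinea pigs (250–500 g); vas deferens from male ICR mice (25–40 g). Tissues sit in 37 °C oxygenated Krebs bicarbonate (Mg-free for MVD) at 1 g tension (0.5 g MVD). Stimulation is 0.1 Hz, 0.4 ms pulses (2 ms MVD), supramaximal voltage.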

[4] = biological target: Delta-type opioid receptor (Rattus norvegicus, UniProt P33533); experiment: Inhibition of [3H]- DADLE binding to Rat brain Opioid receptor delta 1
Sequence of Delta-type opioid receptor (Rattus norvegicus, UniProt P33533) (P33533 whole entry): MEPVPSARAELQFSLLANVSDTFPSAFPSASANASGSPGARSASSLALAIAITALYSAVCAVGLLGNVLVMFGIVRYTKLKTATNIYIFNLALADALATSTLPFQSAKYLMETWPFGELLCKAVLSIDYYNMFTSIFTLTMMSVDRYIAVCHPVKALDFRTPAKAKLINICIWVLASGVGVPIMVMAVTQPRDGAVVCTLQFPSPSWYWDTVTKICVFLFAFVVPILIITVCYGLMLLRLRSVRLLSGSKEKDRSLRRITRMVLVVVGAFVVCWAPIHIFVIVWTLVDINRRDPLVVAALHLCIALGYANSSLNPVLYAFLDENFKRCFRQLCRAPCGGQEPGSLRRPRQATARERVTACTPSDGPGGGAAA

[5] = Relative affinity for […] opioid receptors
[6] = biological target: Delta-type opioid receptor (Mus musculus, UniProt P32300); experiment: Agonistic activity towards Opioid receptor delta 1 as inhibitory activity towards electrically stimulated mouse vas deferens; assay type: functional, tissue-based; procedure, shortened: as §2
Sequence of Delta-type opioid receptor (Mus musculus, UniProt P32300) (P32300 whole entry): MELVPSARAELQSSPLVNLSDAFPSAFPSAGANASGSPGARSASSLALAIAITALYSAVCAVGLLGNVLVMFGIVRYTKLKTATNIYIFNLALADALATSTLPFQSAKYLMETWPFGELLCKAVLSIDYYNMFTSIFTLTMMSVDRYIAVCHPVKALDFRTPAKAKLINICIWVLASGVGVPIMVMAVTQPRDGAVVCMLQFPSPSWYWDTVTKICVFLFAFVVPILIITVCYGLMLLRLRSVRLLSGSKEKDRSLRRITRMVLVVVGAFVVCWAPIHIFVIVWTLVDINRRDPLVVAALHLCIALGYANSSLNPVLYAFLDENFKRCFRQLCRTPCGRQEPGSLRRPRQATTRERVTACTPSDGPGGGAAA

[7] = biological target: Delta-type opioid receptor (Mus musculus) (UniProt P32300); experiment: Agonistic activity towards Opioid receptor delta 1 was determined by evaluating the inhibitory activity towards electrically stimulated mouse vas deferens; assay type: functional, tissue-based; settings: concentration not given here; procedure, shortened: as §2
Sequence of Delta-type opioid receptor (Mus musculus) (P32300 whole entry): as above

[8] = biological target: Mu-type opioid receptor (Cavia porcellus) (UniProt P97266); experiment: Agonistic activity (30 uM) towards mu opioid receptor was determined by evaluating the inhibitory activity towards electrically stimulated guinea pig ileum; assay type: functional, tissue-based; procedure, shortened: as §2
Sequence of Mu-type opioid receptor (Cavia porcellus) (P97266 whole entry): as the sequence (P97266 whole entry) above

[9] = Relative affinity for mouse vas deferens (delta receptor) and guinea pig ileum (mu receptor); assay type: tissue-based
Procedure, shortened: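 GPI/MVD IC50 ratio from the electrically stimulated guinea pig ileum and mouse vas deferens bioassays. Both tissues are stimulated at 0.1 Hz and supramaximal voltage, with cumulative agonist dosing.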

[10] = biological target: T1, Mu-type opioid receptor; experiment: Compound was evaluated for Inhibition of Radio Ligand binding of [3H]- DAMGO at Rat brain Opioid receptor mu 1 binding site; procedure, shortened: as §1

T1 sequence (P33535 whole entry): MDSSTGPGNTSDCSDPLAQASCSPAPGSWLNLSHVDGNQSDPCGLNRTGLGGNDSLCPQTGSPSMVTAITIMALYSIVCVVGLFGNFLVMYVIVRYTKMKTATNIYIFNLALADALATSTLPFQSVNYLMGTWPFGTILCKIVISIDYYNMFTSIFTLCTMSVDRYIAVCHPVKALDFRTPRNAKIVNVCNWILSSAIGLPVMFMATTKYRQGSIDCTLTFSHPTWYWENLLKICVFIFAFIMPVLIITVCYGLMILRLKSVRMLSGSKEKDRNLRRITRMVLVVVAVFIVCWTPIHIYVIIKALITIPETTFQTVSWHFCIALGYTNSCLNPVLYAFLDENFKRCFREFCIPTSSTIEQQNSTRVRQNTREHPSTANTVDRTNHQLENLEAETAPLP

Structure (SMILES) | IC50 [1] [nM] | IC50 [2] [nM] | IC50 [3] [nM] | IC50 [4] [nM] | Ratio [5] | IC50 [6] [nM] | Ratio [9] | further results
C=CCN1C[C@H](C)N([C@H](c2ccc(C(=O)N(CC)CC)cc2)c2cccc(OC)c2)C[C@H]1C [SNC-80] | 2470 | > 1000 | 5460 |  |  |  |  | 
CN1CCC2(c3ccccc3)CC1Cc1[nH]c3ccccc3c12 (racemic) |  | > 10000 |  | 1970 | 5.08 |  |  | 
COc1ccc2[nH]c3c(c2c1)C1(c2cccc(O)c2)CCN(C)C(C3)C1 (racemic) [listing 1 of 2 here] | 24.2 | > 1000 | 6770 | 90.1 |  | 4370 |  | 
COc1ccc2[nH]c3c(c2c1)C1(c2cccc(O)c2)CCN(C)C(C3)C1 (stereo in doubt; (-)-11) [listing 1 of 2 here] |  |  |  |  | 17.4 |  |  | inhibition [7]: 0%
COc1ccc2c3c([nH]c2c1)C[C@@H]1C[C@@]3(c2cccc(O)c2)CCN1C | 66.4 | 1160 |  | 3.7 | 314 | 49 | > 612 | inhibition [8]: 38%
COc1cccc2c3c([nH]c12)CC1CC3(c2cccc(O)c2)CCN1C (racemic) [listing 1 of 2 here] |  |  |  |  | 455 |  | 7.2 | 
CC(C)C[C@@H](NC(=O)[C@H](Cc1ccccc1)NC(=O)CNC(=O)[C@@H](C)NC(=O)[C@@H](N)Cc1ccc(O)cc1)C(=O)O [DADLE] |  | 4400 |  |  |  |  |  | 
COc1ccc2c3c([nH]c2c1)CC1CC3(c2cccc(O)c2)CCN1C (racemic) | 48.4 | > 1000 | 862 | 6.3 | > 159 | 118 | 7.3 | 
CN1CCC2(c3cccc(O)c3)CC(=O)CC1C2 (racemic) |  |  |  |  | 2.81 |  |  | 
CN1CC[C@]2(c3cccc(O)c3)C[C@H]1Cc1[nH]c3ccccc3c12 |  |  | 2350 | 5.6 |  | 393 | 6 | IC50 [10]: 14.2 nM
COc1cccc2c3c([nH]c12)CC1CC3(c2cccc(O)c2)CCN1C (racemic) [listing 2 of 2 here] | 28.8 | 3960 | 1950 | 8.7 |  | 270 |  | 
COc1cccc2c3c([nH]c12)CC1CC3(c2cccc(O)c2)CCN1C (single isomer, unassigned; (-)) [listing 1 of 2 here] | 29.4 | 1770 | 2890 | 4.4 |  | 165 |  | 
COc1ccc2[nH]c3c(c2c1)C1(c2cccc(O)c2)CCN(C)C(C3)C1 (stereo in doubt; (-)-11) [listing 2 of 2 here] | 474 | > 2500 | 25900 | 144 |  |  |  | 
COc1ccc2[nH]c3c(c2c1)C1(c2cccc(O)c2)CCN(C)C(C3)C1 (racemic) [listing 2 of 2 here] |  |  |  |  | 11.1 |  | 1.5 | 
COc1cccc2c3c([nH]c12)CC1CC3(c2cccc(O)c2)CCN1C (single isomer, unassigned; (-)) [listing 2 of 2 here] |  |  |  |  | 402 |  | 17.5 | 
CN1CCC2(c3cccc(O)c3)CC(=O)CC1C2 (stereo not given) |  |  |  |  | 4.46 |  |  | 

Source: ChEMBL document CHEMBL1129071, “Probes for narcotic receptor-mediated phenomena. 21. Novel derivatives of 3-(1,2,3,4,5,11-hexahydro-3-methyl-2,6-methano-6H-azocino[4,5-b]indol- 6-yl)-phenols with improved delta opioid receptor selectivity” (J Med Chem, 1996)
